Test results from publication PMC9097774 (International Journal of Oncology, 2022).

Tests used:
[1] = cited from earlier work
[2] = system: GLUT2 expression in HepG2 and Huh7 cells; test: Western blotting of GLUT2; assay type: cell-based, human; conditions: Fig. S1
HepG2 cells = test: Glycolytic activity; assay type: cell-based, human; conditions: cell culture supernatant; Fig. S1
Method in brief: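 Glucose remaining and lactate released into the cell culture supernatant were measured with a blood gas analyser.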

[3] = system: p53 phosphorylation in HepG2 and Huh7 cells; test: Western blotting of p53 and phosphorylated p53; assay type: cell-based, human; conditions: 24 h; BB 0.6 and 1.2 µM; Vs 4.0 µM
Method in brief: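 HepG2 and Huh7 cells were treated 24 h in RPMI with test compound (0.6 or 1.2 µM) or reference HDAC inhibitor (4.0 µM). Whole-cell extracts were made in SDS/deoxycholate/NP-40 buffer with protease inhibitors. Samples of 30 µg protein were run on 7.5% or 12% SDS-PAGE and blotted to PVDF. Blots were milk-blocked, given primary antibody overnight at 4°C, then HRP secondary (1:10,000) for 1 h. Tubulin served as loading control.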

HDAC1 = HDAC1 (Homo sapiens, UniProt Q13547); test: Cell free fluorogenic HDAC assay; assay type: biochemical; conditions: IC50 and two-fold IC50 concentrations; control set to 100%
Chain of HDAC1 (Q13547 whole entry): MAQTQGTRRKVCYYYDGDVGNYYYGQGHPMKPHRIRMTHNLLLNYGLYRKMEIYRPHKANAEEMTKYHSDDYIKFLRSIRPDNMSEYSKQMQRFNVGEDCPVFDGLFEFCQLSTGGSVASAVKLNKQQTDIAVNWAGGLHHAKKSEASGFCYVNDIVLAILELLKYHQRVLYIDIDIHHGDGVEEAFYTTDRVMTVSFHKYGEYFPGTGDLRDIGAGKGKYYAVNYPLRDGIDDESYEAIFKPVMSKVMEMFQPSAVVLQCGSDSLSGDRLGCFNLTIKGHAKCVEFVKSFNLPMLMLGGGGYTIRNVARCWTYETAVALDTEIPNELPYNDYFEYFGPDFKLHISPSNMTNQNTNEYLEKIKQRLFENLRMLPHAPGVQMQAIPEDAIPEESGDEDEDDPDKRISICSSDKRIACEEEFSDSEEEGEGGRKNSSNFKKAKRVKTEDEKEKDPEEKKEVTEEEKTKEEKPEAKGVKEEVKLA

SMILES	therapeutic concentration [1]	Protein expression levels of GLUT2 [2]	glycolytic activity (glucose consumption, lactate production) (HepG2 cells)	phosphorylation of p53 [3]	effect on activity of HDAC1 (HDAC1)
CNC(=O)c1cc(Oc2ccc(NC(=O)Nc3ccc(Cl)c(C(F)(F)F)c3)cc2)ccn1 [sorafenib]	~ 8 µM	–	–	–	–
O=C(CCCCCCC(=O)Nc1ccccc1)NO [vorinostat]	–	markedly reduced the expression of GLUT2	no such reduction in glycolytic activity could be observed	no increase in p53 phosphorylation	potent inhibitory effects
